Laboratory results published in ChEMBL document CHEMBL1629577, “Activity of T-705 in a hamster model of yellow fever virus infection in comparison with that of a chemically related compound, T-1106” (Antimicrob Agents Chemother, 2009).
The source made the active and inactive calls. No cut-off for these calls is given here.

Experiments:
Yellow fever virus [1] = test: Antiviral activity against 10^2 CCID50 Yellow fever virus Jimenez infected in syrian golden hamster assessed as serum ALT level in non surviving animals at 400 mg/kg/day, po administered 5 days post viral infection; assay type: functional
Yellow fever virus [2] = test: Antiviral activity against 10^2 CCID50 Yellow fever virus Jimenez infected in syrian golden hamster assessed as serum AST level in non surviving animals at 400 mg/kg/day, po administered 5 days post viral infection; assay type: functional
Yellow fever virus [3] = test: Antiviral activity against 10^2 CCID50 Yellow fever virus Jimenez infected in syrian golden hamster assessed as mean day of death […] at 400 mg/kg/day, po administered twice daily for 8 days started 1 day post infection; assay type: functional
Yellow fever virus [4] = test: Antiviral activity against 10^2 CCID50 Yellow fever virus Jimenez infected in syrian golden hamster assessed as mean day of death […] at 400 mg/kg/day, po administered twice daily for 8 days started 2 day post infection; assay type: functional
Yellow fever virus [5] = test: Antiviral activity against 10^2 CCID50 Yellow fever virus Jimenez infected in syrian golden hamster assessed as mean day of death […] at 400 mg/kg/day, po administered twice daily for 8 days started 3 day post infection; assay type: functional
Yellow fever virus [6] = test: Antiviral activity against 10^2 CCID50 Yellow fever virus Jimenez infected in syrian golden hamster assessed as mean day of death […] at 400 mg/kg/day, po administered twice daily for 8 days started 5 day post infection; assay type: functional
Yellow fever virus [7] = test: Antiviral activity against 10^2 CCID50 Yellow fever virus Jimenez infected in syrian golden hamster assessed as survival of animal at 400 mg/kg/day, po administered twice daily for 8 days started 1 day post viral infection; assay type: functional, organism-based
Yellow fever virus [8] = test: Antiviral activity against Yellow fever virus 17D infected in African green monkey Vero cells assessed as inhibition of virus induced cytopathic effect by microscopic analysis; assay type: functional, cell-based
Yellow fever virus [9] = test: Antiviral activity against Yellow fever virus 17D infected in African green monkey Vero cells assessed as inhibition of virus induced cytopathic effect […] by NR dye uptake assay; assay type: functional, cell-based
Yellow fever virus [10] = test: Antiviral activity against Yellow fever virus 17D infected in African green monkey Vero cells assessed as inhibition of virus induced cytopathic effect by luciferase reporter gene assay; assay type: functional, cell-based
Yellow fever virus [11] = test: Antiviral activity against Yellow fever virus 17D infected in African green monkey Vero cells assessed as reduction in virus yield; assay type: functional
Outline: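 Virus yield reduction in Vero cells infected with YFV 17D after compound exposure, with progeny virus titred by CCID50. The EC90 was averaged over separate experiments.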

Yellow fever virus [12] = test: Antiviral activity against 10^2 CCID50 Yellow fever virus Jimenez infected in syrian golden hamster assessed as serum ALT level at 400 mg/kg/day, po administered twice daily for 8 days started 4 hrs prior to viral infection; assay type: functional
Yellow fever virus [13] = test: Antiviral activity against 10^2 CCID50 Yellow fever virus Jimenez infected in syrian golden hamster assessed as reduction in viral titer in liver at 200 mg/kg/day administered twice daily for 8 days started 6 days post infection by quantitative RT-PCR analysis; assay type: functional, organism-based
Yellow fever virus [14] = test: Antiviral activity against 10^2 CCID50 Yellow fever virus Jimenez infected in syrian golden hamster assessed as serum ALT level at 200 mg/kg/day, po administered twice daily for 8 days started 4 hrs prior to viral infection; assay type: functional
Yellow fever virus [15] = test: Antiviral activity against 10^2 CCID50 Yellow fever virus Jimenez infected in syrian golden hamster assessed as serum AST level at 400 mg/kg/day, po administered twice daily for 8 days started 4 hrs prior to viral infection; assay type: functional, organism-based
Yellow fever virus [16] = test: Antiviral activity against 10^2 CCID50 Yellow fever virus Jimenez infected in syrian golden hamster assessed as serum AST level at 200 mg/kg/day, po administered twice daily for 8 days started 4 hrs prior to viral infection; assay type: functional, organism-based
Yellow fever virus [17] = test: Antiviral activity 10^2 CCID50 Yellow fever virus Jimenez infected in syrian golden hamster assessed as serum AST level at 100 mg/kg/day, po administered twice daily for 8 days started 4 hrs prior to viral infection; assay type: functional, organism-based
Yellow fever virus [18] = test: Antiviral activity against 10^2 CCID50 Yellow fever virus Jimenez infected in syrian golden hamster assessed as serum AST level at 50 mg/kg/day, po administered twice daily for 8 days started 4 hrs prior to viral infection; assay type: functional, organism-based
Yellow fever virus [19] = test: Antiviral activity against 10^2 CCID50 Yellow fever virus Jimenez infected in syrian golden hamster assessed as serum AST level at 32 mg/kg/day, po administered twice daily for 8 days started 4 hrs prior to viral infection; assay type: functional, organism-based
Yellow fever virus [20] = test: Antiviral activity against 10^2 CCID50 Yellow fever virus Jimenez infected in syrian golden hamster assessed as mean day of death […] at 400 mg/kg/day, po administered twice daily for 8 days started 4 hrs prior to viral infection relative to control; assay type: functional
Yellow fever virus [21] = test: Antiviral activity against 10^2 CCID50 Yellow fever virus Jimenez infected in syrian golden hamster assessed as mean day of death […] at 200 mg/kg/day, po administered twice daily for 8 days started 4 hrs prior to viral infection relative to control; assay type: functional
Yellow fever virus [22] = test: Antiviral activity against 10^2 CCID50 Yellow fever virus Jimenez infected in syrian golden hamster assessed as survival of animal at 400 mg/kg/day, po administered twice daily for 8 days started 4 hrs prior to viral infection; assay type: functional, organism-based
Yellow fever virus [23] = test: Antiviral activity against 10^2 CCID50 Yellow fever virus Jimenez infected in syrian golden hamster assessed as serum survival of animal at 100 mg/kg/day, po administered twice daily for 8 days started 4 hrs prior to viral infection; assay type: functional, organism-based
Yellow fever virus [24] = test: Antiviral activity against 10^2 CCID50 Yellow fever virus Jimenez infected in syrian golden hamster assessed as serum ALT level at 400 mg/kg/day, po administered daily for days started 1 day post viral challenge; assay type: functional
Yellow fever virus [25] = test: Antiviral activity against 10^2 CCID50 Yellow fever virus Jimenez infected in syrian golden hamster assessed as serum AST level at 400 mg/kg/day, po administered daily for days started 2 day post viral challenge; assay type: functional
Yellow fever virus [26] = test: Antiviral activity against 10^2 CCID50 Yellow fever virus Jimenez infected in syrian golden hamster assessed as serum ALT level at 400 mg/kg/day, po administered daily for days started 3 day post viral challenge; assay type: functional
Yellow fever virus [27] = test: Antiviral activity against 10^2 CCID50 Yellow fever virus Jimenez infected in syrian golden hamster assessed as serum AST level at 400 mg/kg/day, po administered daily for days started 3 day post viral challenge; assay type: functional
Yellow fever virus [28] = test: Antiviral activity against 10^2 CCID50 Yellow fever virus Jimenez infected in syrian golden hamster assessed as serum ALT level at 400 mg/kg/day, po administered daily for days started 5 day post viral challenge; assay type: functional
Yellow fever virus [29] = test: Antiviral activity against 10^2 CCID50 Yellow fever virus Jimenez infected in syrian golden hamster assessed as serum ALT level in surviving animals at 400 mg/kg/day, po administered 4 days post viral infection; assay type: functional
Yellow fever virus [30] = test: Antiviral activity against 10^2 CCID50 Yellow fever virus Jimenez infected in syrian golden hamster assessed as serum ALT level in surviving animals at 400 mg/kg/day, po administered 5 days post viral infection; assay type: functional
Yellow fever virus [31] = test: Antiviral activity against 10^2 CCID50 Yellow fever virus Jimenez infected in syrian golden hamster assessed as serum AST level in surviving animals at 400 mg/kg/day, po administered 5 days post viral infection; assay type: functional
Yellow fever virus [32] = test: Antiviral activity against 10^2 CCID50 Yellow fever virus Jimenez infected in syrian golden hamster assessed as serum ALT level in non surviving animals at 400 mg/kg/day, po administered 4 days post viral infection; assay type: functional

Compound: NC(=O)c1nc(F)cnc1O [FAVIPIRAVIR]
- Activity (Yellow fever virus [1]): 332 IU/L
- Activity (Yellow fever virus [2]): 285 IU/L
- Time (Yellow fever virus [3]): >21 days
- Time (Yellow fever virus [4]): >21 days
- Time (Yellow fever virus [5]): 7 days
- Time (Yellow fever virus [6]): 6.8 days
- Activity (Yellow fever virus [7]): Active
- EC50 (Yellow fever virus [8]): 180 µM
- EC50 (Yellow fever virus [9]): 270 µM
- EC50 (Yellow fever virus [10]): 270 µM
- EC90 (Yellow fever virus [11]): 330 µM
- Activity (Yellow fever virus [12]): 63 IU/L
- Activity (Yellow fever virus [13]): Active
- Activity (Yellow fever virus [14]): 128 IU/L
- Activity (Yellow fever virus [15]): inactive
- Activity (Yellow fever virus [16]): inactive
- Activity (Yellow fever virus [17]): inactive
- Activity (Yellow fever virus [18]): inactive
- Activity (Yellow fever virus [19]): inactive
- Time (Yellow fever virus [20]): 6 days
- Time (Yellow fever virus [21]): >21 days
- Activity (Yellow fever virus [22]): Active
- Activity (Yellow fever virus [23]): inactive
- Activity (Yellow fever virus [24]): 80 IU/L
- Activity (Yellow fever virus [25]): 75 IU/L
- Activity (Yellow fever virus [26]): 139 IU/L
- Activity (Yellow fever virus [27]): 137 IU/L
- Activity (Yellow fever virus [28]): 157 IU/L
- Activity (Yellow fever virus [29]): 77 IU/L
- Activity (Yellow fever virus [30]): 64 IU/L
- Activity (Yellow fever virus [31]): 153 IU/L
- Activity (Yellow fever virus [32]): 231 IU/L
